Reference: ChEMBL document CHEMBL2424628, “Discovery of potent and selective nonsteroidal indazolyl amide glucocorticoid receptor agonists” (Bioorg Med Chem Lett, 2013)

Legend:
Homo sapiens [1] = species on record: Homo sapiens; test: Selectivity ratio of Ki for progesterone receptor (unknown origin) to Ki for glucocorticoid receptor (unknown origin)
Homo sapiens [2] = species on record: Homo sapiens; test: Selectivity ratio of Ki for androgen receptor (unknown origin) to Ki for glucocorticoid receptor (unknown origin)
Progesterone receptor = target: T1, Progesterone receptor (Homo sapiens, UniProt P06401); test: Binding affinity to progesterone receptor (unknown origin) by fluorescence polarization assay
T1 sequence (P06401 whole entry): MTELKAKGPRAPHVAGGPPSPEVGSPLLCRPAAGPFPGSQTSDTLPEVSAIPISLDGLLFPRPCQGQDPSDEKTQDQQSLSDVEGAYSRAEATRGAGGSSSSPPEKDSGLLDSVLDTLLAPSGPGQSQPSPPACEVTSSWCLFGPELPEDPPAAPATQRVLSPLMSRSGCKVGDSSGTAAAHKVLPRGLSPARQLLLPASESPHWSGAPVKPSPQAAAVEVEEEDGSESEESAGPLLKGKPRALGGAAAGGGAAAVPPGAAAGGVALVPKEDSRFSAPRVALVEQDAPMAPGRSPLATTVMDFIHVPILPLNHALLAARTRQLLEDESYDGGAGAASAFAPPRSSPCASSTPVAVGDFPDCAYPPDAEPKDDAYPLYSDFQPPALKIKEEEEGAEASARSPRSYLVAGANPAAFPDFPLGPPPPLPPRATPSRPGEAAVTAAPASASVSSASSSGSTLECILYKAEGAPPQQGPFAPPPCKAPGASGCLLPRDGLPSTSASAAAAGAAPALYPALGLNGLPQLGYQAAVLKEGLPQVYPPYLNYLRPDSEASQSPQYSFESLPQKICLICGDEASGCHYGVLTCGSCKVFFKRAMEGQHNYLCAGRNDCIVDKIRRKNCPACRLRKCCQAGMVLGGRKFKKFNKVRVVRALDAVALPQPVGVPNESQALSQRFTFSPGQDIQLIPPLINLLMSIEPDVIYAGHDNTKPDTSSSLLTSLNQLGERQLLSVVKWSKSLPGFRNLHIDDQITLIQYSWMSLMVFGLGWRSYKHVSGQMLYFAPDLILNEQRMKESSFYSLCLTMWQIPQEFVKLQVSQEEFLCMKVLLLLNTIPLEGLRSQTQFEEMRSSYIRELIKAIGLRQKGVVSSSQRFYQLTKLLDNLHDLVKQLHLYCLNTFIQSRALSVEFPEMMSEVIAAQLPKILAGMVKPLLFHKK
Outline: (§1)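 Fluorescence polarization competition between test compound and a fluorescently labeled ligand for full-length receptor or its ligand binding domain. IC50 from a four-parameter logistic fit of the polarization signal, converted to Ki with Cheng–Prusoff […]. Means of duplicate experiments.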

Androgen receptor = target: T2, Androgen receptor (Homo sapiens, UniProt P10275); test: Binding affinity to androgen receptor (unknown origin) by fluorescence polarization assay; outline: as §1
T2 sequence (P10275 whole entry): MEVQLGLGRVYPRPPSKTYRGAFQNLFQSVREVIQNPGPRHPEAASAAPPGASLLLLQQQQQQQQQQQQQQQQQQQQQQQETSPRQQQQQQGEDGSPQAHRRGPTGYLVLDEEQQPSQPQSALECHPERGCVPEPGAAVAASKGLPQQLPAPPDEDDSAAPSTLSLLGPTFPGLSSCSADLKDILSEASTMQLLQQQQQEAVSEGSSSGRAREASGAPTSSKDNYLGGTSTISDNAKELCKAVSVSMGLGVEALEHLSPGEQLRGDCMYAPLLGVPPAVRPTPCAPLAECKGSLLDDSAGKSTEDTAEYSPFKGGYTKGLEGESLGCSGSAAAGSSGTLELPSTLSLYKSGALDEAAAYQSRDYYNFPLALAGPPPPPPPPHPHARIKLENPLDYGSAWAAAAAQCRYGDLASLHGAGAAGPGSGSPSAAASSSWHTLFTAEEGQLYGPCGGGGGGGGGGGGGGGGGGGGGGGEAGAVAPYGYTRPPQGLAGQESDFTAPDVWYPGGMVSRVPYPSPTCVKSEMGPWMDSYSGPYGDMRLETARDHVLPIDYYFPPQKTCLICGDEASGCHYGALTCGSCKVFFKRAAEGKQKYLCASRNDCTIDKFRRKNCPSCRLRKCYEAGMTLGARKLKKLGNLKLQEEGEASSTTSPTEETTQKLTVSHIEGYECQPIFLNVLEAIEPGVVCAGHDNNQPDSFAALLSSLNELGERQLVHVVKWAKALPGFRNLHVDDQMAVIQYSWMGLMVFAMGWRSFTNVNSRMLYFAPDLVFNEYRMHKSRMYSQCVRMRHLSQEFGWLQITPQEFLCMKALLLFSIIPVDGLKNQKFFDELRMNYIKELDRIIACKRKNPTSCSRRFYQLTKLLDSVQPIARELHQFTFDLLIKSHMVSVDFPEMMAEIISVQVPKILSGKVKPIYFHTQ

[3] = target: T3, Glucocorticoid receptor (Homo sapiens) (UniProt P04150); test: Agonist activity at glucocorticoid receptor in human A549 cells assessed as inhibition of PMA-induced AP-1 activation by luciferase reporter gene assay relative to dexamethasone; assay type: cell-based
T3 sequence (whole entry): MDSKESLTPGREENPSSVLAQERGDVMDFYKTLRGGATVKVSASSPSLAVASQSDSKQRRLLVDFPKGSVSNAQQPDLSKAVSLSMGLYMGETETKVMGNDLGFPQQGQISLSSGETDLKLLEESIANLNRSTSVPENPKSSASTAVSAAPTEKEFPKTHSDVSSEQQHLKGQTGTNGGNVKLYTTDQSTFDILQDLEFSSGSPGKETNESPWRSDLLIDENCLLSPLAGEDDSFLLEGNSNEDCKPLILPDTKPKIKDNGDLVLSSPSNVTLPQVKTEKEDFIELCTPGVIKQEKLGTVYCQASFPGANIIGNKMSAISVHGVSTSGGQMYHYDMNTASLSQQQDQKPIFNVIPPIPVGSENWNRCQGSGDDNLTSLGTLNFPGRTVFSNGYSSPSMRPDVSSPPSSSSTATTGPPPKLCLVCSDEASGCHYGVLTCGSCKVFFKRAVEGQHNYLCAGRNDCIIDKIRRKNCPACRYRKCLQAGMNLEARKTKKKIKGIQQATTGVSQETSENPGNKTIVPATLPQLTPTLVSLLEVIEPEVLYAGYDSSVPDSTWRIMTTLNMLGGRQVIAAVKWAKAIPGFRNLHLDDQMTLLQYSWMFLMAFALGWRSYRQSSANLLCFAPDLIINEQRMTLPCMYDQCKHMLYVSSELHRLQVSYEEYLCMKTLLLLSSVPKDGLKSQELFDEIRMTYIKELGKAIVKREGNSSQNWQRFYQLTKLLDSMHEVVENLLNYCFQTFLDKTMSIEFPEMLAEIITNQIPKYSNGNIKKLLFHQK
Outline: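 A549 lung epithelial cells stably carrying a luciferase reporter with 5 copies of the AP-1 response element; AP-1 induced with PMA (15 ng/ml). Compound inhibition of induction read as decreased luciferase. […] Means of two or more experiments in triplicate.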

Glucocorticoid receptor = target: T4, Glucocorticoid receptor (Homo sapiens, UniProt P04150); test: Agonist activity at glucocorticoid receptor in human A549 cells assessed as inhibition of PMA-induced AP-1 activation by luciferase reporter gene assay; assay type: cell-based
T4 sequence (P04150 whole entry): T3 sequence (whole entry)

SMILES | Ratio Ki (Homo sapiens [1]) | Ratio Ki (Homo sapiens [2]) | Ki (Progesterone receptor) | Ki (Androgen receptor) | Efficacy [3] | EC50 (Glucocorticoid receptor)
CCCC(c1ccc2c(cnn2-c2ccc(F)cc2)c1)C(C)(C)C(=O)Nc1nncs1 (racemic) | 10 | > 1000 | 109 nM | 2510 nM | 60% | 18 nM
CC(C(=O)Nc1nncs1)[C@@H](c1ccccc1)c1ccc2c(cnn2-c2ccc(F)cc2)c1 (single isomer, unassigned; diastereomer 2) |  |  | 214 nM | 243 nM |  | 
CC(C(=O)Nc1nncs1)[C@@H](c1ccccc1)c1ccc2c(cnn2-c2ccc(F)cc2)c1 (single isomer, unassigned; diastereomer 3) |  |  | 22 nM | > 4170 nM |  | 
